Published values collected from several papers.
Each line is one published result; the experiments were not run side by side.
Target: Mitogen-activated protein kinase kinase kinase 5 (MAP3K5, Homo sapiens, UniProt Q99683)
Sequence (Q99683 1-1374, as in one of the studies): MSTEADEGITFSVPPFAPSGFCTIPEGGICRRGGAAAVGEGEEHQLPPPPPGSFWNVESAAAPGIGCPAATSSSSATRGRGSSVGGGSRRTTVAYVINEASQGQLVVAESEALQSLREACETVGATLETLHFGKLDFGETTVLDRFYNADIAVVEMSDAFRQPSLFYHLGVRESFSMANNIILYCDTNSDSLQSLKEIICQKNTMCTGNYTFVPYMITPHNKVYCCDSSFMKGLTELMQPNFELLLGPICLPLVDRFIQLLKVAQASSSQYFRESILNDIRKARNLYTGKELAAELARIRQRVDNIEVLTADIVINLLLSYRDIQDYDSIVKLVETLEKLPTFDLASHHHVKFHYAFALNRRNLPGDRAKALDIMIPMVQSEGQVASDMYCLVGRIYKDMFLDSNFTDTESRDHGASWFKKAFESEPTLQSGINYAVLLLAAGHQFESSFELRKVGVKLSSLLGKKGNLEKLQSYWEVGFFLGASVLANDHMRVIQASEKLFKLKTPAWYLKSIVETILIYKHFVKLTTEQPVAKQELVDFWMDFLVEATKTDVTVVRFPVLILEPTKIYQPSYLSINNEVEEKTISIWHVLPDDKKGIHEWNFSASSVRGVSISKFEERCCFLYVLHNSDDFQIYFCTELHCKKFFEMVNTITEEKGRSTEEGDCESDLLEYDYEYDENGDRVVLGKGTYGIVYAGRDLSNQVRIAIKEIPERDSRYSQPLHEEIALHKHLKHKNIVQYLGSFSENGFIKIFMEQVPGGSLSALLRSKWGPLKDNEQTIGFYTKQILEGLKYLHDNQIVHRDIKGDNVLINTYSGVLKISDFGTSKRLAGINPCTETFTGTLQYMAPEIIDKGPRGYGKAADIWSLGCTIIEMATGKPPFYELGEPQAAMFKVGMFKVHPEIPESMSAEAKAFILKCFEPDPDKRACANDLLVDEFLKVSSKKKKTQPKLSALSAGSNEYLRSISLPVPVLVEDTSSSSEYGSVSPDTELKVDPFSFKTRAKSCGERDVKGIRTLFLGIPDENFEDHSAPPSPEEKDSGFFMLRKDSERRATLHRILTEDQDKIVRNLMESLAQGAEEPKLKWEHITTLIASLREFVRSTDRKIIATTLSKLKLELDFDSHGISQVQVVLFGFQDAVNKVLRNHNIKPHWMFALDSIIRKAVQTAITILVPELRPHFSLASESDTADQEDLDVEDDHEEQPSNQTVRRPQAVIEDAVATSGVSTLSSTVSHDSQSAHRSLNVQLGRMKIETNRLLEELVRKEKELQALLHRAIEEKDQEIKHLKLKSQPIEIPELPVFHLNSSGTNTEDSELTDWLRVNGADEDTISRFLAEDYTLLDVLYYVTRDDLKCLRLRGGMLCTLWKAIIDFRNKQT

For COc1cc(Nc2cnc(C#N)c(O[C@H](C)CN(C)C)n2)ncc1-c1cnn(C)c1, the remaining activity was 95% (enzyme activity, inhibitor, radiometric; 1 µM).
c1ccc(N2CCN(Cc3nc4ccccc4[nH]3)CC2)nc1 gave a remaining binding of 93% (binding, competition with immobilised ligand; 1 µM).
CCN1CCN(Cc2ccc(NC(=O)c3ccc(C)c(/C=C/c4cnc5[nH]ccc5c4OC)c3)cc2C(F)(F)F)CC1 gave an inhibition of -35.5% (target engagement in cells, inhibitor, chemoproteomics; A-375; 5 µM).
For O=C(Nc1cnn(-c2csc(C(=O)NC3COC3)c2)c1)Nc1ccccc1Cl, the remaining activity was 91.2% (enzyme activity, inhibitor; 5 µM).
With Cn1c2c(Cl)c(Cl)ccc2c2cc[nH]c(=O)c21 the ΔTm was 2.1 °C (thermal stability, DSF; 10 µM).
For CC1=C(C#N)[C@@H](c2ccc3[nH]nc(C)c3c2)C(C#N)=C(c2ccc(Cl)cc2)N1, the remaining binding was 100% (cell-free assay, competition with immobilised ligand; 1 µM).
With CC(C)(C)c1nc2c(s1)c1nc(N)ncc1c1ccc(NS(=O)(=O)c3c(F)cccc3F)c(F)c12 the remaining activity was 104% (enzyme activity, inhibitor, radiometric; 1 µM).
CNCc1ccc(-c2cc(-c3nc(-c4ccc(S(=O)(=O)C(C)C)cc4)cnc3N)on2)cc1 gave an inhibition of 0% (enzyme activity, inhibitor; 2 µM).
For CC(C)CC(=O)N1CCc2nc(-c3ccc(Br)cc3)nc(N(C)Cc3ccccc3)c2C1, the remaining binding was 91% (cell-free assay, competition with immobilised ligand; 0.1 µM).
The inhibition of CCCS(=O)(=O)Nc1ccc(F)c(C(=O)c2c[nH]c3ncc(-c4ccc(Cl)cc4)cc23)c1F is reported as < 10% (enzyme activity, inhibitor; 1 µM).
The remaining activity of CCN(CC)c1ccc(C2=NNC(=O)CC2C)cc1[N+](=O)[O-] (stereo not shown) is reported as 101% (enzyme activity, inhibitor; 10 µM).
For CCC1(CC)NC(=O)c2c(c3ccc(Cl)c(Cl)c3n2C)C1C#N (stereo not shown), the ΔTm was 0.7 °C (thermal stability, DSF; 10 µM).
With CCOc1cc(-c2nncn2C)ccc1Nc1ncc2cc(C)nc(NCC(C)(C)C)c2n1 the inhibition was ≤ 15% (cell-free assay, TR-FRET; 1 µM).
The inhibition of c1ccc(CNc2nc(N3CCOc4ccccc43)nc3c2CCCC3)cc1 is reported as -10.3% (target engagement in cells, inhibitor, chemoproteomics; 20 mM).
The ΔTm of Cn1c2c(c3ccc(Cl)c(Cl)c31)C(C#N)C1(CCNCC1)NC2=O (racemic) is reported as 0.1 °C (thermal stability, DSF; 10 µM).
NS(=O)(=O)c1cc(NC(=O)Cc2ccccc2)ccc1Oc1cccc(Cl)c1 gave a remaining binding of 100% (cell-free assay, competition with immobilised ligand; 1 µM).
The inhibition of CCN1CCN(Cc2ccc(NC(=O)c3ccc(C)c(Oc4ccnc5[nH]ccc45)c3)cc2C(F)(F)F)CC1 is reported as -27.1% (target engagement in cells, inhibitor, chemoproteomics; A-375; 5 µM).
For O=C1NC(=O)c2cc(Nc3ccc(F)cc3)c(Nc3ccc(F)cc3)cc21, the remaining signal was 96.6% (cell-free assay; 0.5 µM).
CCN(CC)CCNC(=O)c1c(C)[nH]c(/C=C2\C(=O)Nc3ccc(F)cc32)c1C has an inhibition of 38% (enzyme activity, inhibitor; 10 µM).
CC1(C)NC(=O)c2[nH]c3c(Cl)c(Cl)ccc3c2C1C#N (stereo not shown) gave a ΔTm of 1.6 °C (thermal stability, DSF; 10 µM).
For CCCCN(CCCC)C(=O)CN1C[C@H](c2cc(OC)c3c(c2)OCO3)[C@@H](C(=O)O)[C@@H]1CC(C)(C)CCC, the remaining binding was 100% (cell-free assay, competition with immobilised ligand; 1 µM).
For Cc1ccc(Nc2nccc(N(C)c3ccc4c(C)n(C)nc4c3)n2)cc1S(N)(=O)=O, the inhibition was 5% (enzyme activity, inhibitor; 10 µM).
For Cn1c2c(Cl)c(Cl)ccc2c2cc(N)[nH]c(=O)c21, the ΔTm was 1.5 °C (thermal stability, DSF; 10 µM).
CC(C)(O)[C@H]1CC[C@H](Nc2ccc3ncc(-c4cccc(C(F)(F)F)c4)n3n2)CC1 has a remaining activity of 96.7% (enzyme activity, inhibitor; 1 µM).
With Oc1cccc(-c2nc(N3CCOCC3)c3oc4ncccc4c3n2)c1 the remaining activity was 101% (enzyme activity, inhibitor; 10 µM).
Cc1cc(NC(=O)c2cccc3cc(-c4cccc5[nH]nc(N)c45)ccc23)ccc1F has an activity vs control of 109% (enzyme activity, inhibitor; 0.1 µM).
The inhibition of CNC(=O)c1cc(Oc2ccc(NC(=O)Nc3ccc(Cl)c(C(F)(F)F)c3)cc2)ccn1 is reported as 9% (enzyme activity, inhibitor; 10 µM).
The remaining binding of CN(C)c1ncnc(-c2ccc3nc(Nc4cc(CN5CCN(C(=O)CC(F)(F)F)CC5)ccn4)[nH]c3c2)c1Cl is reported as 100% (cell-free assay, competition with immobilised ligand; 1 µM).
The remaining activity of Cc1cnc(NC2CCOCC2)nc1-n1cnc(C(=O)NC(CN)c2cc(F)cc(Cl)c2)c1 (stereo not shown) is reported as 105% (enzyme activity, inhibitor, radiometric; 1 µM).
The remaining binding of CO[C@@H](C)c1c(Nc2ccc([C@@H](N(C)C(=O)C3CCS(=O)(=O)CC3)C(F)(F)F)cc2)cnc2cc(Cl)nn12 is reported as 81% (cell-free assay, competition with immobilised ligand; 1 µM).
The remaining signal of Nc1ncnc2occ(-c3ccc(NC(=O)Nc4cc(C(F)(F)F)ccc4F)cc3)c12 is reported as 7.8% (cell-free assay, inhibitor; 20 µM).
Cn1c2c(c3ccc(Cl)c(Cl)c31)C(C#N)C1(CCN(C(=O)OC(C)(C)C)CC1)NC2=O (racemic) has a ΔTm of 0 °C (thermal stability, DSF; 10 µM).
With COc1cccc2c(NCc3ccccc3)nc(-n3c(N)nc4ccccc43)nc12 the inhibition was -7.6% (target engagement in cells, inhibitor, chemoproteomics; 20 mM).
For Cc1ccc(NC(=O)c2ccc(C)c(C(F)(F)F)c2)cc1C#Cc1nn(C2CCC(O)CC2)c2ncnc(N)c12 (stereo not shown), the remaining signal was 127% (cell-free assay; 10 µM).
C[S+]([O-])c1ccc(-c2nc(-c3ccncc3)c(-c3ccc(F)cc3)[nH]2)cc1 (stereo not shown) has a remaining signal of 107% (cell-free assay; 0.5 µM).
With CC(=O)N1CCC(c2ccc(C(=O)NC3=NCCN3)cc2C(F)(F)F)CC1 the remaining binding was 100% (cell-free assay, competition with immobilised ligand; 1 µM).
The activity vs control of FC(F)(F)Oc1cccc(-c2cnc3ccc(-c4ccncc4)nn23)c1 is reported as 88% (enzyme activity, inhibitor, radiometric; 1 µM).
